# Data: ChEMBL document CHEMBL5058577, “EUbOPEN Chemogenomics Library 2 (Multiplex)” (2022)
# Test system: Fibroblast
# Assay: Multiplex assay against human fibroblast
# Type: toxicity, cell-based
# Method in brief: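 Live cells carried four stains from seeding: Hoechst33342, BioTracker Green Microtubule Cytoskeleton Dye, MitoTracker Red and Annexin V Alexa Fluor 680. They were imaged on a CQ1 microscope at 37°C and 5% CO2 after compound addition. Using CellPathfinder machine-learning gating, cells were split into Hoechst high-intensity objects or normal cells, normal cells into healthy, pyknosed or fragmented nuclei, and pyknosed cells into mitotic or apoptotic; tubulin, mitochondrial-mass and membrane-permeability phenotypes are per cents of healthy-nucleus cells.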
# [1] = 12 h, 1 µM, compound concentration 1 uM, replicate 1
# [2] = 12 h, 1 µM, compound concentration 1 uM, replicate 2
# [3] = 12 h, 10 µM, compound concentration 10 uM, replicate 1
# [4] = 12 h, 10 µM, compound concentration 10 uM, replicate 2
# [5] = 24 h, 1 µM, compound concentration 1 uM, replicate 1
# [6] = 24 h, 1 µM, compound concentration 1 uM, replicate 2
# [7] = 24 h, 10 µM, compound concentration 10 uM, replicate 1
# [8] = 24 h, 10 µM, compound concentration 10 uM, replicate 2
# [9] = 48 h, 1 µM, compound concentration 1 uM, replicate 1
# [10] = 48 h, 1 µM, compound concentration 1 uM, replicate 2
# [11] = 48 h, 10 µM, compound concentration 10 uM, replicate 1
# [12] = 48 h, 10 µM, compound concentration 10 uM, replicate 2
structure (smiles),measurement,setting,value
O=C(O)c1cc2ccccc2c(Cc2c(O)c(C(=O)O)cc3ccccc23)c1O [PAMOIC ACID],Population Apoptotic (%),[1],54%
same,Population Fragmented Nuclei (%),[1],10%
same,Population Healthy Nuclei (%),[1],81%
same,Population Hoechst High Intensity Objects (%),[1],2%
same,Population Membrane Permeable-Phenotype (%),[1],0%
same,Population Mitochondria Different-Phenotype (%),[1],2%
same,Population Mitotic Cells (%),[1],45%
same,Population Normal (%),[1],97%
same,Population Pyknosed Nuclei (%),[1],7%
same,Population Tubulin-Different-Phenotype (%),[1],20%
same,Total Cell Count,[1],147
same,Population Apoptotic (%),[2],32%
same,Population Fragmented Nuclei (%),[2],23%
same,Population Healthy Nuclei (%),[2],56%
same,Population Hoechst High Intensity Objects (%),[2],6%
same,Population Membrane Permeable-Phenotype (%),[2],6%
same,Population Mitochondria Different-Phenotype (%),[2],8%
same,Population Mitotic Cells (%),[2],67%
same,Population Normal (%),[2],93%
same,Population Pyknosed Nuclei (%),[2],19%
same,Population Tubulin-Different-Phenotype (%),[2],34%
same,Total Cell Count,[2],154
same,Population Apoptotic (%),[3],40%
same,Population Fragmented Nuclei (%),[3],7%
same,Population Healthy Nuclei (%),[3],80%
same,Population Hoechst High Intensity Objects (%),[3],4%
same,Population Membrane Permeable-Phenotype (%),[3],1%
same,Population Mitochondria Different-Phenotype (%),[3],5%
same,Population Mitotic Cells (%),[3],60%
same,Population Normal (%),[3],95%
same,Population Pyknosed Nuclei (%),[3],11%
same,Population Tubulin-Different-Phenotype (%),[3],23%
same,Total Cell Count,[3],132
same,Population Apoptotic (%),[4],37%
same,Population Fragmented Nuclei (%),[4],24%
same,Population Healthy Nuclei (%),[4],51%
same,Population Membrane Permeable-Phenotype (%),[4],3%
same,Population Mitochondria Different-Phenotype (%),[4],3%
same,Population Mitotic Cells (%),[4],62%
same,Population Pyknosed Nuclei (%),[4],24%
same,Population Tubulin-Different-Phenotype (%),[4],51%
same,Total Cell Count,[4],156
same,Population Apoptotic (%),[5],33%
same,Population Fragmented Nuclei (%),[5],10%
same,Population Healthy Nuclei (%),[5],86%
same,Population Hoechst High Intensity Objects (%),[5],3%
same,Population Membrane Permeable-Phenotype (%),[5],0%
same,Population Mitochondria Different-Phenotype (%),[5],2%
same,Population Mitotic Cells (%),[5],66%
same,Population Normal (%),[5],96%
same,Population Pyknosed Nuclei (%),[5],4%
same,Population Tubulin-Different-Phenotype (%),[5],17%
same,Total Cell Count,[5],156
same,Population Apoptotic (%),[6],32%
same,Population Fragmented Nuclei (%),[6],23%
same,Population Healthy Nuclei (%),[6],58%
same,Population Hoechst High Intensity Objects (%),[6],6%
same,Population Membrane Permeable-Phenotype (%),[6],9%
same,Population Mitochondria Different-Phenotype (%),[6],11%
same,Population Mitotic Cells (%),[6],68%
same,Population Normal (%),[6],93%
same,Population Pyknosed Nuclei (%),[6],18%
same,Population Tubulin-Different-Phenotype (%),[6],39%
same,Total Cell Count,[6],147
same,Population Apoptotic (%),[7],50%
same,Population Fragmented Nuclei (%),[7],8%
same,Population Healthy Nuclei (%),[7],77%
same,Population Hoechst High Intensity Objects (%),[7],2%
same,Population Membrane Permeable-Phenotype (%),[7],1%
same,Population Mitochondria Different-Phenotype (%),[7],1%
same,Population Mitotic Cells (%),[7],50%
same,Population Normal (%),[7],97%
same,Population Pyknosed Nuclei (%),[7],13%
same,Population Tubulin-Different-Phenotype (%),[7],20%
same,Total Cell Count,[7],138
same,Population Apoptotic (%),[8],40%
same,Population Fragmented Nuclei (%),[8],34%
same,Population Healthy Nuclei (%),[8],52%
same,Population Hoechst High Intensity Objects (%),[8],5%
same,Population Membrane Permeable-Phenotype (%),[8],3%
same,Population Mitochondria Different-Phenotype (%),[8],5%
same,Population Mitotic Cells (%),[8],59%
same,Population Normal (%),[8],94%
same,Population Tubulin-Different-Phenotype (%),[8],39%
same,Total Cell Count,[8],170
same,Population Apoptotic (%),[9],25%
same,Population Fragmented Nuclei (%),[9],12%
same,Population Healthy Nuclei (%),[9],79%
same,Population Hoechst High Intensity Objects (%),[9],4%
same,Population Membrane Permeable-Phenotype (%),[9],0%
same,Population Mitochondria Different-Phenotype (%),[9],2%
same,Population Mitotic Cells (%),[9],75%
same,Population Normal (%),[9],95%
same,Population Pyknosed Nuclei (%),[9],8%
same,Population Tubulin-Different-Phenotype (%),[9],23%
same,Total Cell Count,[9],155
same,Population Apoptotic (%),[10],38%
same,Population Fragmented Nuclei (%),[10],23%
same,Population Healthy Nuclei (%),[10],58%
same,Population Hoechst High Intensity Objects (%),[10],3%
same,Population Membrane Permeable-Phenotype (%),[10],9%
same,Population Mitochondria Different-Phenotype (%),[10],8%
same,Population Mitotic Cells (%),[10],61%
same,Population Normal (%),[10],96%
same,Population Pyknosed Nuclei (%),[10],17%
same,Population Tubulin-Different-Phenotype (%),[10],44%
same,Total Cell Count,[10],152
same,Population Apoptotic (%),[11],50%
same,Population Fragmented Nuclei (%),[11],19%
same,Population Healthy Nuclei (%),[11],72%
same,Population Hoechst High Intensity Objects (%),[11],5%
same,Population Membrane Permeable-Phenotype (%),[11],2%
same,Population Mitochondria Different-Phenotype (%),[11],5%
same,Population Mitotic Cells (%),[11],50%
same,Population Normal (%),[11],94%
same,Population Pyknosed Nuclei (%),[11],7%
same,Population Tubulin-Different-Phenotype (%),[11],29%
same,Total Cell Count,[11],136
same,Population Apoptotic (%),[12],60%
same,Population Fragmented Nuclei (%),[12],32%
same,Population Healthy Nuclei (%),[12],60%
same,Population Hoechst High Intensity Objects (%),[12],3%
same,Population Membrane Permeable-Phenotype (%),[12],3%
same,Population Mitochondria Different-Phenotype (%),[12],1%
same,Population Mitotic Cells (%),[12],40%
same,Population Normal (%),[12],96%
same,Population Pyknosed Nuclei (%),[12],6%
same,Population Tubulin-Different-Phenotype (%),[12],28%
same,Total Cell Count,[12],156
